# Reference: article PMC10433104 (Journal of medicinal chemistry, 2023)
# Molecular target: PDE4D7-S129D (PDE4D*) (Homo sapiens, UniProt Q08499, S190D)
# Assay: PDE4 enzyme inhibition assay
# Assay type: biochemical
# Settings: ratio of IC50 for PDE4B* over that for PDE4D*
# Procedure, shortened: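 Mutationally activated dimeric enzymes were used: PDE4D7-S129D (PDE4D*) and PDE4B1-S133D (PDE4B*). PDE4B served as the comparator for the PDE4 subtypes. Activity was read with a real-time coupled enzyme assay rather than a fluorescein-labelled cAMP substrate. An IC50 was obtained against each enzyme, and selectivity was taken as PDE4B* IC50 divided by PDE4D* IC50 (B/D ratio).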
# PDE4D7-S129D (PDE4D*), sequence (Q08499 1-748 isoform Q08499-11 S129D, species assumed): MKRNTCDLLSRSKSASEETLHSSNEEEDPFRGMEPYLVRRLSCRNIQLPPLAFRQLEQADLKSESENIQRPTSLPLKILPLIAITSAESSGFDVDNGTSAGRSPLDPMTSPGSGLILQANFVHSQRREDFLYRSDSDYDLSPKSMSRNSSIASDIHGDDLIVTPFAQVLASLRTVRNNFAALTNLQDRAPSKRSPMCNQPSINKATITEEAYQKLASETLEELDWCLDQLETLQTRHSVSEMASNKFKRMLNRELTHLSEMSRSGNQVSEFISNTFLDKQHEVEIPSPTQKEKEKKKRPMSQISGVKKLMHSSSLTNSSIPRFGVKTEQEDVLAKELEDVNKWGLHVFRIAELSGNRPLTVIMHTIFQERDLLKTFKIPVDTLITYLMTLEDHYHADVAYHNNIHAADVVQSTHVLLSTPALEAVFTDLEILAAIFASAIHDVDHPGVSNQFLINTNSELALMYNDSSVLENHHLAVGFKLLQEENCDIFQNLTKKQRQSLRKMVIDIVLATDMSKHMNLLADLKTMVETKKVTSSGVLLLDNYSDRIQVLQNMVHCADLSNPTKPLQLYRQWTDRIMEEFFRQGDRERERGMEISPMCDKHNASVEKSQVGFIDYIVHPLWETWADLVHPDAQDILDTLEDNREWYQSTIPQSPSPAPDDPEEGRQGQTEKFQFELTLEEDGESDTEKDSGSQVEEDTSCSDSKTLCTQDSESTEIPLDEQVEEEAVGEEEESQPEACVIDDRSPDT
row,SMILES,Selectivity B/D
1,"COc1cccc(-c2nc(Cn3cnc(C(F)(F)F)n3)ccc2OC(F)F)c1 [Compound 44, 3-(Difluoromethoxy)-2-(3-methoxyphenyl)-6-((3-(trifluoromethyl)-1H-1,2,4-triazol-1-yl)methyl)pyridine]",>13
2,"COc1ccc(Nc2cn[nH]c2)nc1-c1cccc(C(F)(F)F)c1 [Compound 13, 5-Methoxy-N-(1H-pyrazol-4-yl)-6-(3-(trifluoromethyl)phenyl)pyridin-2-amine]",>2
3,"COc1ccc(Oc2cn[nH]c2)nc1-c1cccc(OC(F)F)c1 [Compound 18, 6-((1H-Pyrazol-4-yl)oxy)-2-(3-(difluoromethoxy)phenyl)-3-methoxypyridine]",>6
4,"COc1cccc(-c2nc(Cn3ncnn3)ccc2OC(F)F)c1 [Compound 47, 6-((2H-Tetrazol-2-yl)methyl)-3-(difluoromethoxy)-2-(3methoxyphenyl)pyridine]",>575
5,"COc1ccc(Cn2cccn2)nc1-c1cccc(F)c1 [Compound 24, 6-((1H-Pyrazol-1-yl)methyl)-2-(3-fluorophenyl)-3-methoxypyridine]",>2
6,"FC(F)Oc1cccc(-c2nc(Cn3ccnc3)ccc2OCc2ccccc2)c1 [Compound 59, 6-((1H-Imidazol-1-yl)methyl)-3-(benzyloxy)-2-(3(difluoromethoxy)phenyl)pyridine]",>57
7,"COc1ccc(Cc2ccc(CCO)cc2)nc1-c1cccc(OC(F)F)c1 [Compound 53, 2-(4-((6-(3-(Difluoromethoxy)phenyl)-5-methoxypyridin-2-yl)methyl)phenyl)ethan-1-ol]",>2519
8,"COc1ccc(Cn2ncnn2)nc1-c1cccc(OC(F)F)c1 [Compound 34, 6-((2H-Tetrazol-2-yl)methyl)-2-(3-(difluoromethoxy)phenyl)-3methoxypyridine]",>472
9,"COc1cccc(-c2nc(Cn3cncn3)ccc2OC(F)F)c1 [Compound 45, 6-((1H-1,2,4-Triazol-1-yl)methyl)-3-(difluoromethoxy)-2-(3methoxyphenyl)pyridine]",>238
10,"FC(F)Oc1cccc(-c2nc(Cc3ccncc3)ccc2OCc2ccccc2)c1 [Compound 58, 3-(Benzyloxy)-2-(3-(difluoromethoxy)phenyl)-6-(pyridin-4ylmethyl)pyridine]",>13
11,"COc1cccc(-c2nc(Cc3ccc(CCCO)cc3)ccc2OC(F)F)c1 [Compound 56, 3-(4-((5-(Difluoromethoxy)-6-(3-methoxyphenyl)pyridin-2-yl)methyl)phenyl)propan-1-ol]",>420
12,"Fc1ccc(Cc2cn[nH]c2)nc1-c1cccc(Cl)c1 [Compound 10, 6-((1H-Pyrazol-4-yl)methyl)-2-(3-chlorophenyl)-3-fluoropyridine]",>13
13,"COc1ccc(Cn2cnc(C(F)(F)F)n2)nc1-c1cccc(OC(F)F)c1 [Compound 31, 2-(3-(Difluoromethoxy)phenyl)-3-methoxy-6-((3-(trifluoromethyl)-1H-1,2,4-triazol-1-yl)methyl)pyridine]",>13
14,"COc1cccc(-c2nc(COc3cn[nH]c3)ccc2OC(F)F)c1 [Compound 40, 6-(((1H-Pyrazol-4-yl)oxy)methyl)-3-(difluoromethoxy)-2-(3methoxyphenyl)pyridine]",>27
15,"COc1cccc(-c2nc(Nc3cn[nH]c3)ccc2OC(F)F)c1 [Compound 20, 5-(Difluoromethoxy)-6-(3-methoxyphenyl)-N-(1H-pyrazol-4-yl)pyridin-2-amine]",>15
16,"COc1ccc(Cc2ccc(CCCO)cc2)nc1-c1cccc(OC(F)F)c1 [Compound 54, 3-(4-((6-(3-(Difluoromethoxy)phenyl)-5-methoxypyridin-2-yl)methyl)phenyl)propan-1-ol]",>621
17,"COc1ccc(Cn2cncn2)nc1-c1cccc(OC(F)F)c1 [Compound 32, 6-((1H-1,2,4-Triazol-1-yl)methyl)-2-(3-(difluoromethoxy)phenyl)3-methoxypyridine]",>649
18,FC(F)Oc1cccc(-c2nc(Cc3cn[nH]c3)ccc2OCc2ccccc2)c1 [Compound 57],>61
